These results are taken from ChEMBL document CHEMBL1156237, “Antiviral activity of benzimidazole derivatives. II. Antiviral activity of 2-phenylbenzimidazole derivatives” (Bioorg Med Chem, 2010).

Data set [1] can be described thus: Cytotoxicity against human MT4 cells after 96 hrs by MTT assay. In kind it is cell-based. The conditions noted are these: MT4 cells. In short, it runs like this: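 Exponentially growing MT-4 cells at 1 × 10^5 cells/mL in RPMI-1640 with 10% FCS, exposed to serial compound dilutions at 37 °C, 5% CO2. Viability by MTT after 96 h; CC50 is the concentration reducing viability of mock-infected cells by 50%.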

A short description of data set [2]: Cytotoxicity against MDBK cells after 48 to 96 hrs by MTT assay. It counts as cell-based, Bos taurus. The following applies: cattle, MDBK cells. In short, it runs like this:
(§1)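 Cell seeding: MDBK at 6 × 10^5 cells/mL in MEM-E with 10% horse serum and 1 mM Na pyruvate; BHK at 1 × 10^6 cells/mL in MEM-E with 10% FBS. Serial compound dilutions, 37 °C, 5% CO2. Viability of mock-infected cells by MTT after 48–96 h; CC50 is the concentration reducing viability by 50%.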

The nature of data set [3]: Cytotoxicity against BHK cells after 48 to 96 hrs by MTT assay. It counts as cell-based, Mesocricetus auratus. The following applies: hamster. In short, it runs like this: as §1
Data set [4] is described as follows: Cytotoxicity against african green monkey Vero cells. It counts as cell-based. The following applies: chlorocebus sabaeus. In short, it runs like this:
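Vero 76 monolayers exposed to serial compound dilutions, run in parallel on the same 24-well plates as the plaque-reduction assays. CC50 is the concentration reducing viability of mock-infected cells by 50%.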

Data set [5] deals with Human immunodeficiency virus 1. Put plainly: Antiviral activity against HIV1 3B infected in human MT4 cells assessed as protection from virus-induced cytopathogenicity after 4 days by MTT method. In kind it is functional, organism-based. Put shortly: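 MT-4 cells, 1 × 10^4/well in RPMI with or without serial compound dilutions, infected with HIV-1 IIIB, 100 CCID50 (m.o.i. 0.01). Protection from virus-induced cytopathogenicity read by MTT.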

Data set [6] has as its system Vesicular stomatitis virus. In words: Antiviral activity against VSV Indiana lab infected in african green monkey Vero cells after 2 days by plaque reduction assay. It counts as functional, organism-based.
In data set [7] the test system is Bovine viral diarrhea virus 1. Put plainly: Antiviral activity against Bovine viral diarrhea virus NADL infected in MDBK cells assessed as protection from virus-induced cytopathogenicity after 3 to 4 days by MTT method. In kind it is functional, organism-based, Bovine viral diarrhea virus 1-NADL. The following applies: Bovine viral diarrhea virus isolates and strains, MDBK. Put shortly:
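Cytopathogenicity protection assay. MDBK cells at 3 × 10^4/well, grown overnight to confluence. Infected with BVDV NADL at m.o.i. 0.01 in MEM-E with 0.5% inactivated FBS, 1 mM Na pyruvate and 1% kanamycin. Serial compound dilutions added after 1 h. After 3–4 days at 37 °C, viability read by MTT; EC50 is the concentration giving 50% protection.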

The subject of a further data set is Yellow fever virus. Put plainly: Antiviral activity against Yellow fever virus 17D infected in BHK cells assessed as protection from virus-induced cytopathogenicity after 3 to 4 days by MTT method. In kind it is functional, organism-based.
The test system of a further data set is Coxsackievirus B2. In words: Antiviral activity against Human coxsackievirus B2 Ohio-1 infected in african green monkey Vero cells after 3 days by plaque reduction assay. It counts as functional, organism-based, Coxsackievirus B2 (strain Ohio-1). The following applies: Enterovirus B, Vero, 72 h. Put shortly: (§2)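 Plaque reduction assay. Vero 76 cells at 2 × 10^5/well, grown overnight to confluence in D-MEM with 10% FBS. Infected 2 h with 50–100 PFU/well, unadsorbed virus removed. Overlay of D-MEM with 1% inactivated FBS and 0.75% methylcellulose, with or without serial compound dilutions. Incubated at 37 °C for 3 days (HSV-1 KOS, CVB-2 Ohio-1) or 5 days (RSV A2). Fixed and stained with crystal violet in 50% ethanol; plaques counted; EC50 by linear regression.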

A further data set concerns Poliovirus 1. In words: Antiviral activity against Polio virus type1 Sabin strain Chat infected in african green monkey Vero cells after 2 days by plaque reduction assay. The conditions noted are these: Enterovirus C, 48 h. It counts as functional, organism-based, Human poliovirus 1 strain Sabin.
A further data set has as its system Human alphaherpesvirus 1. In words: Antiviral activity against HSV1 KOS infected in african green monkey Vero cells after 3 days by plaque reduction assay. The following applies: Human alphaherpesvirus 1, KOS, 72 h. In kind it is functional, organism-based. In short, it runs like this: as §2

Active and inactive are the calls of the source. The rule behind the calls is not given here.

Take `O=C(CNC12CC3CC(CC(C3)C1)C2)Nc1ccc(-c2nc3cc(C(F)(F)F)ccc3[nH]2)cc1`: the CC50 at 96 h in [1] came out at 15 µM. Also, the cytotoxic concentration (CC50) turned out to be 23 µM in [2], 18 µM in [3] and 45 µM in data set [4]. For the same compound, the result in [5] and in [6] was inactive. In addition, the EC50 in data set [7] is more than 23 µM; in the data set with Yellow fever virus it was more than 18 µM; in the data set with Coxsackievirus B2 it was more than 45 µM; in the data set with Poliovirus 1, more than 45 µM; in the data set on Human alphaherpesvirus 1, 45 µM.
The compound `O=C(CCl)Nc1ccc(-c2nc3cc(C(F)(F)F)ccc3[nH]2)cc1` showed a CC50 at 96 h in data set [1] of 5 µM. Moreover, the CC50 in data set [2] was 17 µM; in [3], 22 µM; in data set [4], 35 µM. Moreover, the result in data set [5] and in data set [6] was inactive. The EC50 in [7] is more than 17 µM; in the data set with Yellow fever virus, more than 22 µM; in the data set with Coxsackievirus B2 it was 24 µM; in the data set on Poliovirus 1, more than 35 µM; with Human alphaherpesvirus 1, more than 35 µM.
`O=C(CN1CCCCC1)Nc1ccc(-c2nc3cc(C(F)(F)F)ccc3[nH]2)cc1`: in data set [1], the half-maximal cytotoxic concentration (CC50) at 96 h was found to be 6 µM. Moreover, the figures for the CC50 in data set [2], in data set [3] and in [4] were 6 µM, 12 µM and 31 µM, respectively. Also, the result in data set [5] and in [6] was inactive. Moreover, the 50% effective concentration (EC50) in data set [7] is 2 µM; with Yellow fever virus, more than 12 µM; in the data set on Coxsackievirus B2, 9 µM; in the data set on Poliovirus 1, more than 31 µM; in the data set on Human alphaherpesvirus 1 it was more than 31 µM.
In the case of `O=C(CN1CCOCC1)Nc1ccc(-c2nc3ccccc3[nH]2)cc1`, the midpoint of cytotoxicity in [1], the CC50 at 96 h, lay at 100 µM. Further, the values for the CC50 in data set [2], in data set [3] and in data set [4] were 77 µM, more than 100 µM and more than 100 µM, respectively. The result in data set [5] and in data set [6] was inactive. Further, the EC50 in data set [7] was more than 77 µM; with Yellow fever virus, more than 100 µM; in the data set with Coxsackievirus B2, more than 100 µM; with Poliovirus 1, more than 100 µM; in the data set on Human alphaherpesvirus 1, more than 100 µM.
In turn, `CCC(=O)Nc1ccc(-c2nc3ccccc3[nH]2)cc1` displayed a CC50 at 96 h in [1] of 35 µM. In addition, the CC50 in [2] was more than 100 µM; in [3], not below 100 µM; in data set [4] it was more than 100 µM. The result in data set [5] and in data set [6] was inactive. The half-maximal effective concentration (EC50) in [7] is 47 µM; with Yellow fever virus, more than 100 µM; in the data set with Coxsackievirus B2, 9 µM; with Poliovirus 1, 35 µM; with Human alphaherpesvirus 1, more than 100 µM.
Turning to `O=C(O)CCC(=O)Nc1ccc(-c2nc3cc(C(F)(F)F)ccc3[nH]2)cc1`, the 50% cytotoxic concentration (CC50) at 96 h in data set [1] is more than 100 µM. In addition, the cytotoxic concentration (CC50) in data set [2], in data set [3] and in [4] was more than 100 µM each time. The outcome in data set [5] and in data set [6] was inactive. In addition, the EC50 (in [7]; in the data set on Yellow fever virus; in the data set on Coxsackievirus B2; with Poliovirus 1; in the data set with Human alphaherpesvirus 1) was more than 100 µM throughout.
In data set [1], `O=C(CN1CCN(c2ccccc2)CC1)Nc1ccc(-c2nc3cc(C(F)(F)F)ccc3[nH]2)cc1` yielded a CC50 at 96 h of 0.9 µM. In addition, the CC50 in data set [2] is 32 µM; in data set [3] it was more than 100 µM; in data set [4], more than 100 µM. Further, the result in data set [5] and in data set [6] was inactive. Moreover, the EC50 was more than 32 µM in data set [7]; more than 100 µM in the data set on Yellow fever virus; more than 100 µM with Coxsackievirus B2; more than 100 µM in the data set with Poliovirus 1; more than 100 µM with Human alphaherpesvirus 1.
